The values below come from ChEMBL document CHEMBL1133536, “Cation substitution in cationic phosphonolipids: a new concept to improve transfection activity and decrease cellular toxicity” (J Med Chem, 2000).

Series [1] has as its target T1, Aspartate aminotransferase, mitochondrial (Mus musculus) (UniProt P05202).
T1 sequence (whole entry): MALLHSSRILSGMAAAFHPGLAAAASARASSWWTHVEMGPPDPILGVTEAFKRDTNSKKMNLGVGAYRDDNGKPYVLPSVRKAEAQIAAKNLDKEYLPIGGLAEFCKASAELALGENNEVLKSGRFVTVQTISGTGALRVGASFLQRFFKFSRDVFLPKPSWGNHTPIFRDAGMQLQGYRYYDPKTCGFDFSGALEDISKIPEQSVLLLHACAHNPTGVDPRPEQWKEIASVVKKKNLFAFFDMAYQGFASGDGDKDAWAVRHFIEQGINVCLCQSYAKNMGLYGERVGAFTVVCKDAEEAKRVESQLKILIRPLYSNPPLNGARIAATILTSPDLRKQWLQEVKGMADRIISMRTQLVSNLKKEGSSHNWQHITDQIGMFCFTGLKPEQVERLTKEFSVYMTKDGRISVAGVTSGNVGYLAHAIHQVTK
The series is described as follows: In vivo toxic effect as serum aspartate aminotransferase (ASAT) 24 hr after DOPE complexed 50 ug pTG11033 plasmid injection into mice. The class given is functional, organism-based. The method, boiled down: (§1)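 Female Swiss mice, 6 weeks old, given one 200 µL tail-vein injection of cationic phosphonolipid/pTG11033 lipoplexes (lipid:DNA charge ratio 4, 50 µg DNA per animal). Lipoplexes were held 30 min at room temperature beforehand. Serum was taken from coagulated blood 24 h later and transaminases measured on an automated analyser. Results are mean (SEM) of 6 animals. TI = transfected/control mouse transaminase level.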

Series [2] deals with T1, Aspartate aminotransferase, mitochondrial (Mus musculus). Description: Toxicity index as ratio of serum ASAT levels in transfected and control mice. The class given is functional. In a few lines: as §1
For series [3] the target is unchanged. The series is described as follows: In vivo toxic effect as serum aspartate aminotransferase (ASAT) 24 hr after 50 ug pTG11033 plasmid injection without co-lipid into mice. The class given is functional, organism-based. In a few lines:
as §1

The nature of series [4]: (§2) In vivo toxic effect of alanine aminotransferase (ALAT) was determined 24 hr after mice were injected with 50 microg of pTG11033 plasmid complexed with compound into serum with cholesterol. More on the design: unit not given beside the values. The settings on record: mouse. The class given is ADME, organism-based. The method, boiled down: as §1
Series [5] deals with T1, Aspartate aminotransferase, mitochondrial (Mus musculus). The series is described as follows: In vivo toxic effect as serum aspartate aminotransferase (ASAT) 24 hr after cholesterol complexed 50 ug pTG11033 plasmid injection into mice. In kind it is functional, organism-based. The method, boiled down:
as §1

Series [6] in a line: In vivo toxic effect of alanine aminotransferase (ALAT) was determined 24 hr after mice were injected with 50 microg of pTG11033 plasmid complexed with compound into serum without co-lipid. In kind it is ADME, organism-based. Conditions: mouse. In a few lines: as §1
A short description of series [7]: In vivo toxic effect of alanine aminotransferase (ALAT) was determined 24 hr after mice were injected with 50 microg of pTG11033 plasmid complexed with compound into serum with DOPE. The class given is ADME, organism-based. The settings on record: mouse. The method, boiled down:
as §1

Series [8] in a line: as §2. In kind it is ADME, organism-based. Conditions: mouse. The method, boiled down: as §1

Values joined by “and” are separate entries in the source; they are usually repeats but may differ in a detail not shown here. Equal entries are not always repeated.

Turning to `CCCCCCCCCCCCCCOP(=O)(C[N+](C)(C)C)OCCCCCCCCCCCCCC.[I-]`, the Toxicity in series [1] came out at 130; in series [3], 80; in series [4], 24; in series [5] it was 75; in series [6], 25; in series [7] it was 31. In addition, the TI in series [2] is 1.12 [middle of 4 runs].
Consider `CCCCCCCC/C=C/CCCCCCCCOP(=O)(CC[P+](C)(C)C)OCCCCCCCC/C=C/CCCCCCCC.[I-]`, for which the Toxicity in series [1] turned out to be 646; in series [8], 184; in series [3], 250; in series [5] it was 685; in series [6], 35; in series [7], 65.
For `CCCCCCCC/C=C/CCCCCCCCOP(=O)(CC[As+](C)(C)C)OCCCCCCCC/C=C/CCCCCCCC.[I-]`, the Toxicity in series [1] turned out to be 303; in series [3] it was 225; in series [4], 172; in series [5], 600; in series [6], 35; in series [7], 36.
In the case of `CCCCCCCCCCCCCCOP(=O)(CC[As+](C)(C)C)OCCCCCCCCCCCCCC.[I-]`, the Toxicity in series [1] worked out at 155; in series [8] it was 41; in series [3], 79; in series [5], 190; in series [6], 26; in series [7] it was 34. In series [2], the TI is 1.47 [middle of 4 runs].
Take `CCCCCCCCCCCCCCOP(=O)(CC[P+](C)(C)C)OCCCCCCCCCCCCCC.[I-]`: the Toxicity came out at 145 in series [1]; 120 in series [3]; 34 in series [4]; 174 in series [5]; 55 in series [6]; 39 in series [7]. In series [2], the TI was 1.69 (2×) and 2.39 and 2.45.
As for `CCCCCCCC/C=C\CCCCCCCC(=O)OCC(C[N+](C)(C)C)OC(=O)CCCCCCC/C=C\CCCCCCCC.[Cl-]` (stereo not given), the Toxicity in series [1] was found to be 275; in series [3], 657; in series [4] it was 37; in series [5] it was 255; in series [6], 70; in series [7], 74.
As to `CCCCCCCC/C=C/CCCCCCCCOP(=O)(C[N+](C)(C)C)OCCCCCCCC/C=C/CCCCCCCC.[I-]`, the Toxicity in series [1] came to 125; in series [3], 900; in series [4] it was 70; in series [5] it was 225; in series [6], 250; in series [7], 30.
